27 compounds from ChEMBL document CHEMBL1129791, “Antipsoriatic anthrones with modulated redox properties. 3. 10-thio-substituted 1,8-dihydroxy-9(10H)-anthracenones as inhibitors of keratinocyte growth, 5-lipoxygenase, and the formation of 12(S)-HETE in mouse epidermis” (J Med Chem, 1996) can be followed below.

A value given as a limit tells only on which side of the number the result lay.

One may read the IC50 as the concentration that gives 50% inhibition. By pKa is commonly meant the pH at which an ionisable group is half protonated. Read a low pKa as a group that gives up its proton readily. The term half-life denotes how long it takes for the measured level to halve. Read a high half-life as slow decline.

A short description of data set [1]: Deoxyribose degradation (DD) as umol of malondialdehyde/mmol of deoxyribose released by 75 uM. In kind it is functional. The gist of the method:
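Deoxyribose degradation run in 30 mM KH2PO4-KOH buffer, pH 7.4, with 75 µM compound. Incubated 2 h at 37 °C in shaking water bath. TBA-reactive material read at 532 nm and expressed as µmol malondialdehyde per mmol deoxyribose.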

Data set [2] deals with HaCaT. Briefly: Tested for antiproliferative activity against HaCaT cells. In kind it is functional, cell-based. Particulars: Homo sapiens. The gist of the method: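 HaCaT keratinocytes treated for 48 h. Dispersed cells counted by phase-contrast microscopy. Inhibition = (1 − test/control) × 100, using test N = 3 and control N = 6-8.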
In data set [3] the target is T1, Polyunsaturated fatty acid lipoxygenase ALOX12 (Mus musculus, UniProt P39655).
T1 sequence (P39655 whole entry): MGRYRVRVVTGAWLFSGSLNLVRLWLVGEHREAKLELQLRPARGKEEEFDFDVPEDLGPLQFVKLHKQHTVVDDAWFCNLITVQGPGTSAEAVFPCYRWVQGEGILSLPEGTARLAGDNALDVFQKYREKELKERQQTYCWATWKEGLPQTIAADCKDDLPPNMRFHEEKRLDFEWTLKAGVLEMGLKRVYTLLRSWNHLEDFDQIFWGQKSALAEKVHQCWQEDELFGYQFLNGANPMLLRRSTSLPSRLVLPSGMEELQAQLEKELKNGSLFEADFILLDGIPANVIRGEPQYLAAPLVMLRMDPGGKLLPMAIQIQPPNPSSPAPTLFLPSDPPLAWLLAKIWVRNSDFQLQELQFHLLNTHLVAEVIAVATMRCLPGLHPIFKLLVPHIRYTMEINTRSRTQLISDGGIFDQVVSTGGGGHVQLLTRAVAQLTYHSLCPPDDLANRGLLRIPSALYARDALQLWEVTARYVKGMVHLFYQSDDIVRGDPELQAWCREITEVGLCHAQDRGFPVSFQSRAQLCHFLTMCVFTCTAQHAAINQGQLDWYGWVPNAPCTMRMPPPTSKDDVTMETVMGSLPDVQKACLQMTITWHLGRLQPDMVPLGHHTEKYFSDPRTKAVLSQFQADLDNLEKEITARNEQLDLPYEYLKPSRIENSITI
Briefly: Tested for inhibition of 12-LO (12-lipoxygenase) as an inhibitor of 12(S)-HETE biosynthesis in mouse epidermal homogenates.

In data set [4] the target is T2, Arachidonate 5-lipoxygenase (Bos taurus, UniProt Q9BEG3).
T2 sequence (Q9BEG3 whole entry): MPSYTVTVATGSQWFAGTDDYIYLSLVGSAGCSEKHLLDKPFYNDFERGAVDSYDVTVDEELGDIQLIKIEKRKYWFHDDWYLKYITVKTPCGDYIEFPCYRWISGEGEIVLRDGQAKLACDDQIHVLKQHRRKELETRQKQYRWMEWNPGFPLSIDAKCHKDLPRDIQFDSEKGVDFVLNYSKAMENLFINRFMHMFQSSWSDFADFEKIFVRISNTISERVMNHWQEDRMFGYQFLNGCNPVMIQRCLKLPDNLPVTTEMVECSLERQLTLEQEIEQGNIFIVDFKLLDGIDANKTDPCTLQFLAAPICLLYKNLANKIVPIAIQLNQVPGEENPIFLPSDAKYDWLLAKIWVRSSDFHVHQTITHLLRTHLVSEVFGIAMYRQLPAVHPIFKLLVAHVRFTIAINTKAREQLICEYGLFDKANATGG
Briefly: Tested for inhibition of 5-lipoxygenase as inhibition of 5-HETE and LTB4 biosynthesis in bovine PMNL.

In data set [5] the test system is HaCaT. Briefly: Compound was tested for activity of LDH(mU) release in HaCat cells after treatment with 2 uM compound. In kind it is functional, Homo sapiens. The gist of the method: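 Human HaCaT keratinocytes exposed to 2 µM compound for 4 h at 37 °C. Extracellular LDH measured by UV method with pyruvate and NADH, expressed as mU/mL. Vehicle controls run in parallel; N = 3.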

Data set [6] can be described thus: Acidity constant in aqueous solution was determined. Format: ADME. The gist of the method:
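UV absorption spectra recorded in buffer solutions spanning pH 2.5–12.0, with measured pH values corrected where needed. Absorbance at pH 2.5 was taken as the neutral species and at pH 12.0 as the fully deprotonated species. pKa was obtained from titration curves of absorbance at suitable wavelengths.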

A short description of data set [7]: Half life in DMSO at 25 degrees celsius was determined. In kind it is ADME.
A short description of data set [8]: Half life in ethanol at 25 degrees celsius was determined. In kind it is ADME.
Data set [9] in a line: half life in DMSO at 25 degrees celsius. In kind it is ADME.
The nature of data set [10]: half life in ethanol at 25 degrees celsius. Format: ADME.

Turning to `O=C1c2c(O)cccc2C(SCCCc2ccccc2)c2cccc(O)c21`, the DD in [1] was 2.71. The IC50 with HaCaT [2] is greater than 5 µM.
Turning to `CCCSC1c2cccc(O)c2C(=O)c2c(O)cccc21`, the half-maximal inhibitory concentration (IC50) in data set [3] is greater than 30 µM; in data set [4], greater than 30 µM; with HaCaT [2], 1.2 µM. For the same compound, in the data set on HaCaT [5], the LDH was determined as 117 mU/mL. Further, the DD in [1] was 2.81.
On to `O=C1c2c(O)cccc2C(Sc2ccccc2)c2cccc(O)c21`, for which the half-maximal inhibitory concentration (IC50) in [3] worked out at 30 µM; in data set [4], 8 µM; with HaCaT [2], 3.7 µM. In data set [6], the pKa amounted to 5.4. The half-life in data set [7] was 28 h; in data set [8], 12 h. Further, the DD in data set [1] was 4.13.
On to `CCOC(=O)CSC1c2cccc(O)c2C(=O)c2c(O)cccc21`, for which the IC50 in data set [3] was greater than 30 µM; in data set [4], greater than 30 µM; in the data set on HaCaT [2], 4.5 µM. In data set [1], the DD is 4.51.
As to `COC(=O)CCSC1c2cccc(O)c2C(=O)c2c(O)cccc21`, the IC50 came out at 27 µM in data set [3], 15 µM in data set [4] and 1.1 µM in the data set with HaCaT [2]. In the data set on HaCaT [5], this compound yielded an LDH of 133 mU/mL. The DD in data set [1] came to 5.25.
In the case of `O=C1c2c(O)cccc2C(Sc2ccc(O)cc2)c2cccc(O)c21`, the results for the IC50 (in data set [3]; in data set [4]; in the data set with HaCaT [2]) were 3 µM, 2 µM and 0.1 µM, respectively. Moreover, in data set [6], the pKa was 6.2. The figures for the half-life in [7] and in data set [8] were 55 h and 34 h, respectively. The compound further registered an LDH in the data set with HaCaT [5] of 148 mU/mL. For the same compound, the DD in data set [1] turned out to be 3.61.
For the compound `CCCCOC(=O)CCSC1c2cccc(O)c2C(=O)c2c(O)cccc21`, the figures for the 50% inhibitory concentration (IC50) (in data set [3]; in data set [4]; in the data set with HaCaT [2]) were 30 µM, 30 µM and 2.3 µM, respectively. In data set [6], this compound displayed a pKa of 5.7. Moreover, the half-life is 11 h in [7] and 2 h in data set [8]. Besides, in data set [1], the DD was determined as 5.38.
Take `O=C1c2c(O)cccc2C(SCCO)c2cccc(O)c21`: the half-inhibitory concentration (IC50) is greater than 30 µM in [3], 2 µM in data set [4] and 1.2 µM with HaCaT [2]. Besides, the LDH with HaCaT [5] turned out to be 136 mU/mL. Also, the DD in data set [1] came out at 2.49.
Regarding `O=C1c2c(O)cccc2C(SCC(O)CO)c2cccc(O)c21` (stereo not given), the values for the IC50 (in data set [3]; in data set [4]; in the data set on HaCaT [2]) were greater than 30 µM, 9 µM and 1.7 µM, respectively. The DD in data set [1] came out at 2.45.
Turning to `COc1cccc(SC2c3cccc(O)c3C(=O)c3c(O)cccc32)c1`, the figures for the concentration for half-maximal inhibition (IC50) (in [3]; in the data set with HaCaT [2]) were 30 µM and 1.8 µM, respectively. Moreover, the DD in [1] was 4.29.
Take `CCOC(=O)CCSC1c2cccc(O)c2C(=O)c2c(O)cccc21`: the concentration for half-maximal inhibition (IC50) in data set [3] was 30 µM; in data set [4], greater than 30 µM; in the data set on HaCaT [2], 1.6 µM. In addition, in the data set with HaCaT [5], the LDH was determined as 124 mU/mL. For the same compound, the DD in data set [1] was found to be 5.52.
For `COc1ccc(SC2c3cccc(O)c3C(=O)c3c(O)cccc32)cc1`, the half-maximal inhibitory concentration (IC50) was 30 µM in data set [3], 3 µM in data set [4] and 1.7 µM in the data set with HaCaT [2]. This compound displayed a pKa in data set [6] of 7.9. For the same compound, the half-life in data set [7] was 32 h; in data set [8], 21 h. In the data set on HaCaT [5], this compound registered an LDH of 137 mU/mL. The DD in data set [1] turned out to be 1.59.
`CCCCOC(=O)CSC1c2cccc(O)c2C(=O)c2c(O)cccc21`: the half-maximal inhibitory concentration (IC50) was 30 µM in data set [3], greater than 30 µM in data set [4] and 2.1 µM in the data set with HaCaT [2]. Also, the DD in data set [1] came out at 4.19.
In the same order, the values of `O=C(O)CCSC1c2cccc(O)c2C(=O)c2c(O)cccc21` are 30 µM, 2 µM, 1.9 µM and 6.34.
For `NC(CSC1c2cccc(O)c2C(=O)c2c(O)cccc21)C(=O)O` (stereo not given) the same measures were 30 µM, greater than 30 µM, greater than 5 µM and 2.33.
On to `Nc1ccc(SC2c3cccc(O)c3C(=O)c3c(O)cccc32)cc1`, for which the 50% inhibitory concentration (IC50) in [3] is greater than 30 µM; in data set [4], 7 µM; in the data set on HaCaT [2], 0.9 µM. Also, the LDH in the data set with HaCaT [5] turned out to be 184 mU/mL. For the same compound, in data set [1], the DD is 1.49.
Take `O=C(O)CSC1c2cccc(O)c2C(=O)c2c(O)cccc21`: the IC50 in [3] is 30 µM; in data set [4], greater than 30 µM; in the data set with HaCaT [2], greater than 5 µM. Moreover, the DD in data set [1] was 6.12.
Regarding `O=C1c2c(O)cccc2C(Sc2ccccc2O)c2cccc(O)c21`, the IC50 in data set [3] worked out at 30 µM; in data set [4], 5 µM; with HaCaT [2], 1.7 µM. This compound came in with an LDH in the data set with HaCaT [5] of 174 mU/mL. For the same compound, the DD in data set [1] stood at 3.7.
With `COC(=O)CSC1c2cccc(O)c2C(=O)c2c(O)cccc21`, the IC50 is greater than 30 µM in data set [3], 13 µM in data set [4] and 1.9 µM in the data set on HaCaT [2]. Besides, the DD in data set [1] was determined as 4.89.
For `COc1ccccc1SC1c2cccc(O)c2C(=O)c2c(O)cccc21` the same measures were 3 µM, 6 µM, 4.2 µM and 4.33.
On to `COc1ccc(CSC2c3cccc(O)c3C(=O)c3c(O)cccc32)cc1`, for which the IC50 in [3] was 30 µM; in [4], greater than 30 µM; with HaCaT [2], 3 µM. This compound also had a pKa in [6] of 6.1. Further, the half-life is 23 h in data set [7] and 5 h in data set [8]. In addition, in data set [1], the DD amounted to 5.01.
With `O=C1c2c(O)cccc2C(SCCCS)c2cccc(O)c21`, the IC50 is 30 µM in data set [3], greater than 30 µM in data set [4] and 0.8 µM in the data set with HaCaT [2]. The LDH in the data set with HaCaT [5] was determined as 369 mU/mL. Further, the DD in [1] was found to be 4.09.
With `CC(SC1c2cccc(O)c2C(=O)c2c(O)cccc21)C(=O)O` (stereo not given), the IC50 in data set [3] was 15 µM; in data set [4], greater than 30 µM; in the data set with HaCaT [2], 0.2 µM. Also, the DD in [1] was found to be 9.34.
In the same order, the values of `O=C1c2c(O)cccc2C(SCc2ccccc2)c2cccc(O)c21` are 30 µM, greater than 30 µM, 1.4 µM and 3.74.
In the same order, the values of `CCSC1c2cccc(O)c2C(=O)c2c(O)cccc21` are greater than 30 µM, greater than 30 µM, 1.4 µM and 4.23.
In the case of `Nc1ccccc1SC1c2cccc(O)c2C(=O)c2c(O)cccc21`, the figures for the IC50 (in [3]; in data set [4]; with HaCaT [2]) were 6 µM, 2 µM and 0.1 µM, respectively. This compound gave a pKa in data set [6] of 8.4. Also, the half-life is 26 h in data set [7] and 20 h in [8]. The compound further gave an LDH with HaCaT [5] of 255 mU/mL. Besides, the DD in [1] worked out at 4.76.
`O=C1c2c(O)cccc2C(SCCc2ccccc2)c2cccc(O)c21`: the IC50 was greater than 30 µM in data set [3], 30 µM in [4] and 4.7 µM in the data set with HaCaT [2]. The half-life in [9] was 4 h; in data set [10], 3 h. Also, the DD in [1] is 2.78.
